# Results collected from several papers.
# Lines come from different studies, so protocols differ.
# Target: Mitogen-activated protein kinase 3 (MAPK3, Homo sapiens, UniProt P27361)
Compound,effect on,mode,method,cells,concentration,endpoint,value
Cc1c[nH]c2nccc(Oc3c(F)cc(Nc4cc(Cl)nc(N)n4)cc3F)c12,cell-free assay,,competition with immobilised ligand,,0.1 µM,remaining binding,90%
Cn1c(=O)n(-c2ccc(C(C)(C)C#N)cc2)c2c3cc(-c4cnc5ccccc5c4)ccc3ncc21,enzyme activity,inhibitor,,,10 µM,remaining activity,106%
Cc1nc(Cc2cccc(C(F)(F)F)c2)sc1-c1ccc(C(N)=O)nc1,cell-free assay,,competition with immobilised ligand,,1 µM,remaining binding,96%
CC(C)(C)c1nc(-c2cccc(NS(=O)(=O)c3c(F)cccc3F)c2F)c(-c2ccnc(N)n2)s1,enzyme activity,inhibitor,radiometric,,1 µM,remaining activity,92%
CN(c1ccnc(CNc2nc(Nc3ccc4c(c3)CC(=O)N4)ncc2C(F)(F)F)n1)S(C)(=O)=O,cell-free assay,,competition with immobilised ligand,,1 µM,remaining binding,96%
CC(C)(O)[C@H]1CC[C@H](Nc2ccc3ncc(-c4cccc(C(F)(F)F)c4)n3n2)CC1,enzyme activity,inhibitor,,,1 µM,remaining activity,94%
O=C(Nc1cnn(-c2csc(C(=O)NC3COC3)c2)c1)Nc1c(F)cccc1Cl,enzyme activity,inhibitor,,,5 µM,remaining activity,92.4%
COc1cc(Nc2c(C#N)cnc3cc(OCCCN4CCN(C)CC4)c(OC)cc23)c(Cl)cc1Cl,cell-free assay,,,,0.5 µM,remaining signal,98.9%
CCN1CCN(Cc2ccc(NC(=O)c3ccc(C)c(Oc4ccnc5[nH]ccc45)c3)cc2C(F)(F)F)CC1,target engagement in cells,inhibitor,chemoproteomics,A-375,50 nM,inhibition,-24.5%
CCCS(=O)(=O)Nc1ccc(F)c(C(=O)c2c[nH]c3ncc(-c4ccc(Cl)cc4)cc23)c1F,enzyme activity,inhibitor,,,1 µM,inhibition,< 20%
COc1ccc(COc2ccc(Cc3cnc(N)nc3N)cc2OC)cc1,cell-free assay,,,,0.5 µM,remaining signal,99.1%
COc1cc2ncnc(Nc3ccc(Oc4ccccc4)cc3C)c2cc1OC,enzyme activity,inhibitor,,,1 µM,inhibition,5%
FC(F)(F)Oc1cccc(-c2cnc3ccc(-c4ccncc4)nn23)c1,enzyme activity,inhibitor,radiometric,,1 µM,activity vs control,105%
CCC(=O)N[C@@H]1CC[C@H](C(=O)N(C)c2ccc(-c3nc4ccccc4o3)cc2)C1,cell-free assay,,competition with immobilised ligand,,1 µM,remaining binding,100%
Cn1c2c(Cl)c(Cl)ccc2c2cn[nH]c(=O)c21,thermal stability,,DSF,,10 µM,ΔTm,0.1 °C
Nc1nc(Nc2ccccc2)sc1C(=O)c1c(F)cccc1F,enzyme activity,inhibitor,,,10 µM,remaining activity,72%
COc1cc(Nc2cnc(C#N)c(O[C@H](C)CN(C)C)n2)ncc1-c1cnn(C)c1,enzyme activity,inhibitor,radiometric,,1 µM,remaining activity,96%
Cc1nc(N2CC[C@@H](O)C2)ncc1-c1cc(C(F)(F)F)cc2[nH]ncc12,binding,,competition with immobilised ligand,,1 µM,remaining binding,100%
Cn1c2c(c3ccccc31)C(C#N)C(C)(C)NC2=O (stereo not shown),thermal stability,,DSF,,10 µM,ΔTm,-0.4 °C
Nc1ncnc2occ(-c3ccc(NC(=O)Nc4cc(C(F)(F)F)ccc4F)cc3)c12,cell-free assay,inhibitor,,,20 µM,remaining signal,100%
N#CC1c2c([nH]c3c(Cl)c(Cl)ccc23)C(=O)NC12CCCCC2 (racemic),thermal stability,,DSF,,10 µM,ΔTm,0.1 °C
CC(C)(C)C(=O)c1sc(NC2CCCCC2)nc1N,enzyme activity,inhibitor,,,10 µM,remaining activity,73%
O=C1Nc2ccc(Cl)cc2C1=Cc1cc(Cl)c(O)c(Cl)c1,cell-free assay,,,,0.5 µM,remaining signal,88.2%
c1nc2c(Nc3ccc4c(c3)OCCO4)nc(Nc3ccc4c(c3)OCCO4)nc2[nH]1,enzyme activity,inhibitor,,,10 µM,activity vs control,94%
CNC(=O)c1cc(Oc2ccc(NC(=O)Nc3ccc(Cl)c(C(F)(F)F)c3)cc2)ccn1,cell-free assay,,,,0.5 µM,remaining signal,105%
CNc1cccc2cc(C(=O)Nc3ccc(C(=O)O)cc3)c(=O)[nH]c12,enzyme activity,inhibitor,,,10 µM,inhibition,1.9%
N#CC(=C(N)Sc1ccc(N)cc1)c1ccccc1C(F)(F)F,cell-free assay,,,,0.5 µM,remaining signal,116%
O=C(Nc1cccnn1)N1CCC(=Cc2cccc(Oc3ccc(C(F)(F)F)cn3)c2)CC1,cell-free assay,,competition with immobilised ligand,,1 µM,remaining binding,100%
Cn1c2c(c3ccc(Cl)c(Cl)c31)C(C#N)C(C)(C)NC2=O (stereo not shown),thermal stability,,DSF,,10 µM,ΔTm,0.1 °C
CCN1CCN(Cc2ccc(NC(=O)c3ccc(C)c(/C=C/c4cnc5[nH]ccc5c4OC)c3)cc2C(F)(F)F)CC1,target engagement in cells,inhibitor,chemoproteomics,A-375,0.5 µM,inhibition,-18.7%
CCN1CCC2(CC1)NC(=O)c1c(c3ccc(Cl)c(Cl)c3n1C)C2C#N (racemic),thermal stability,,DSF,,10 µM,ΔTm,0 °C
Cc1cc(NC(=O)c2cccc(S(F)(F)(F)(F)F)c2)cc(-n2ccn3nc(-c4cccnc4)cc23)c1,cell-free assay,,competition with immobilised ligand,,1 µM,remaining binding,86.8%
CN1CCC2(CC1)NC(=O)c1c(c3ccc(Cl)c(Cl)c3n1C)C2C#N (racemic),thermal stability,,DSF,,10 µM,ΔTm,0.3 °C
C[C@H](c1ccc(F)cc1)N(Cc1cccc(C(=O)O)c1)C(=O)c1cnc2ccccc2c1,cell-free assay,,competition with immobilised ligand,,1 µM,remaining binding,100%
